Data on 28 compounds can be found in ChEMBL document CHEMBL2069238, “Discovery of potent and selective rhodanine type IKKβ inhibitors by hit-to-lead strategy” (Bioorg Med Chem Lett, 2012).

pIC50: −log10 of the molar value.

The target of assay [1] is T1, Inhibitor of nuclear factor kappa-B kinase subunit beta (Homo sapiens) (UniProt O14920).
T1 sequence (whole entry): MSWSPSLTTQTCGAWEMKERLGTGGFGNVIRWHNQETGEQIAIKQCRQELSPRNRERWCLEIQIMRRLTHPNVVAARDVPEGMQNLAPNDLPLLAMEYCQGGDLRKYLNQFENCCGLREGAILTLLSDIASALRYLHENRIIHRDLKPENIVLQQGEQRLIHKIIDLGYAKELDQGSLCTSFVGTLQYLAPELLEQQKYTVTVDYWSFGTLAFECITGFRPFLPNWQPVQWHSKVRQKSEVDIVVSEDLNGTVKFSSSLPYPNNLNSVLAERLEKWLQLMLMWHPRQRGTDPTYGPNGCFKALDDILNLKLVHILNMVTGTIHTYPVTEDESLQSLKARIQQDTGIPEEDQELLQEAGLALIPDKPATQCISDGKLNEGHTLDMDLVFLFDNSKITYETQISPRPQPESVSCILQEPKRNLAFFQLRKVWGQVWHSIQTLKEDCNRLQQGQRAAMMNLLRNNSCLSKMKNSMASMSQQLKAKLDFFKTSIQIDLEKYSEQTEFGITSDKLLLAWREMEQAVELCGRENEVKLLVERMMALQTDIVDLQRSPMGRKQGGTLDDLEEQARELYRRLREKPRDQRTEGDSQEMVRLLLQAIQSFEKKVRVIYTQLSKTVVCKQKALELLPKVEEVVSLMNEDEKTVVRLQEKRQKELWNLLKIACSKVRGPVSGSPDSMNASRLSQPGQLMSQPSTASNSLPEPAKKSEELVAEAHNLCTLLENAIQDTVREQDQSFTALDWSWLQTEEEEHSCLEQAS
Briefly: Inhibition of IKKbeta using 5FAM-GRHDSGLDSMK-NH2 as substrate at 10 uM incubated for 10 mins prior to substrate addition by IMAP-TR-FRET assay. For orientation: In TR-FRET formats the signal depends on donor and acceptor labels being close together.

Assay [2] has as its target T2, Inhibitor of nuclear factor kappa-B kinase subunit beta (Homo sapiens, UniProt O14920).
T2 sequence (O14920 whole entry): T1 sequence (whole entry)
Kind of assay: Inhibition of IKKbeta using 5FAM-GRHDSGLDSMK-NH2 as substrate incubated for 10 mins prior to substrate addition by IMAP-TR-FRET assay.

The target in assay [3] is T1, Inhibitor of nuclear factor kappa-B kinase subunit beta (Homo sapiens). Kind of assay: Inhibition of IKKbeta in human HeLa cells assessed as inhibition of TPA-induced NFkappaB activation at 10 uM incubated for 1 hr prior to TPA-challenge measured after 8 hrs by luciferase reporter gene assay. The class given is cell-based. In short, it runs like this: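 HeLa cells transfected with an NF-κB luciferase reporter plasmid, pre-treated with inhibitor for 1 h, then stimulated with TPA (50 ng/mL) for 8 h. Luciferase activity normalized to protein content of each extract, expressed as relative luciferase units per mg versus non-treated cells; n = 3.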

Assay [4] addresses T3, Inhibitor of nuclear factor kappa-B kinase subunit beta (Mus musculus, UniProt O88351).
T3 sequence (O88351 whole entry): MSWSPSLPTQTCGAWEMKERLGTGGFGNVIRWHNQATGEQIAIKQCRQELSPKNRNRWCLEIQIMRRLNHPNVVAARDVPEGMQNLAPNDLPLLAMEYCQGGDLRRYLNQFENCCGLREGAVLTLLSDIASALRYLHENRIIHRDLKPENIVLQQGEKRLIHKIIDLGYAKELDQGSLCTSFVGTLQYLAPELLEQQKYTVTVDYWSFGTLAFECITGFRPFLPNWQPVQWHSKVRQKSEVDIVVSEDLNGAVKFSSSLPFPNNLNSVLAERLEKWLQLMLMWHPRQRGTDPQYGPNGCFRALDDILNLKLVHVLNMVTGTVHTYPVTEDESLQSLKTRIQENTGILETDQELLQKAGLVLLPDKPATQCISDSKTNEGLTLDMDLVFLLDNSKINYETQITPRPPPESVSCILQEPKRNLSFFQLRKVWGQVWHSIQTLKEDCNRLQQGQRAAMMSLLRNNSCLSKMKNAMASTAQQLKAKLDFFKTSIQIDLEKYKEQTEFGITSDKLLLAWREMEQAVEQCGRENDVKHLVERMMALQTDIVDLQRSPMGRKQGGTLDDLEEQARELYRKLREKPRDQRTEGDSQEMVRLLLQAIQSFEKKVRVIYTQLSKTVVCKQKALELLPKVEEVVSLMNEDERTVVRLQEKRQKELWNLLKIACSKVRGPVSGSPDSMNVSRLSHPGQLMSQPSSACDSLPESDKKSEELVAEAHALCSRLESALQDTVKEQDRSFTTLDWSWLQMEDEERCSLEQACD
Briefly: Inhibition of IKKbeta in mouse CIA model splenocytes assessed as inhibition of TNFalpha production after 72 hrs by ELISA. It counts as cell-based. In short, it runs like this: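 Spleens from collagen type II-immunized mice were taken 8 weeks after primary immunization. Red cells were lysed with 0.83% ammonium chloride, and cells were strained and resuspended in RPMI 1640 at 1 × 10^6 cells/well, then exposed to inhibitor for 72 h. Supernatant TNFα was measured by sandwich ELISA with an alkaline phosphatase chromogenic read at 405 nm, quantified against a recombinant murine TNFα standard curve.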
For orientation: An ELISA detects its analyte on a solid surface through an enzyme-linked reagent.

Assay [5] addresses T4, Inhibitor of nuclear factor kappa-B kinase subunit alpha (Homo sapiens, UniProt O15111).
T4 sequence (O15111 whole entry): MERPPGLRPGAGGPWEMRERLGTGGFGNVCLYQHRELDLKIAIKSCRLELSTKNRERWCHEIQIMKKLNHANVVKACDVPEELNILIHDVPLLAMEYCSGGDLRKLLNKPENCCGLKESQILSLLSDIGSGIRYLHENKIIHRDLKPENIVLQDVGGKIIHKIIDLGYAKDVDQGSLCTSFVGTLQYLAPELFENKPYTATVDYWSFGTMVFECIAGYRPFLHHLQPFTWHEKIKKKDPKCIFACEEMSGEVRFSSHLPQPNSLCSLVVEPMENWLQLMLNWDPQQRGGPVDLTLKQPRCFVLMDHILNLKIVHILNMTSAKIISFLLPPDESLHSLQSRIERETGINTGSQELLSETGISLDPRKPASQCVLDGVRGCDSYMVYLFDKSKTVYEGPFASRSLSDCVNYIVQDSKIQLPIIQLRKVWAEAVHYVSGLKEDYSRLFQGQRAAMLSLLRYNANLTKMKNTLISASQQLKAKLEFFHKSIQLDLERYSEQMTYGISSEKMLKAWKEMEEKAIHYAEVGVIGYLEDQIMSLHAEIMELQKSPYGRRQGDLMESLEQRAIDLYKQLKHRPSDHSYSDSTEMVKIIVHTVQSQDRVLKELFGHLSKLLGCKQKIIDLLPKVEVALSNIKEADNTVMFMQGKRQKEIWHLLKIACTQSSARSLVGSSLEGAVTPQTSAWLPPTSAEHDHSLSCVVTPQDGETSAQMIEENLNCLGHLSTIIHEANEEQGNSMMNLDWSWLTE
Briefly: Inhibition of IKKalpha.

The inhibition is how much of the control response was suppressed. As for `CCN(CC)CCCOc1ccc(N2C(=O)/C(=C/c3ccc(C(N)=O)cc3)SC2=S)cc1`, in assay [1], the inhibition was 15.5%.

One may read the pIC50 as −log10 of the IC50, conventionally taken in molar units. As for `CCN(CC)CCCOc1ccc(N2C(=O)/C(=C/c3ccc(-c4cccc(C(N)=O)c4)o3)SC2=S)cc1`, in assay [2], the pIC50 was 5.24. Also, the inhibition in assay [3] came to 59.1%; in assay [1], 87.1%.

Consider `CN1CCN(CCCOc2ccc(N3C(=O)/C(=C/c4ccc(Oc5ccccc5C(N)=O)cc4)SC3=S)cc2)CC1`, for which the pIC50 in assay [2] is 5.07; in assay [4], 4.92. Further, the inhibition in assay [3] stood at 42.4%; in assay [1], 52.7%.

Compound `CCN(CC)CCCOc1ccc(N2C(=O)/C(=C/C=C(c3ccccc3)c3ccccc3)SC2=S)cc1` showed a pIC50 in assay [2] of 4.85. This compound also returned an inhibition in assay [1] of 52.6%.

With `N#Cc1c(C2CCCNC2)cc(-c2ccccc2O)nc1N` (stereo not drawn), the pIC50 is 6.77 in assay [2], 5.74 in assay [4] and 6.19 in assay [5]. Moreover, the inhibition in assay [3] amounted to 73.9%; in assay [1], 88.7%.

For the compound `CCN(CC)CCCOc1ccc(N2C(=O)/C(=C/c3ccc(-c4ccc(C(N)=O)cc4)o3)SC2=S)cc1`, in assay [2], the pIC50 was 5.48. The results for the inhibition in assay [3] and in assay [1] were 57.4% and 77.2%, respectively.

In the case of `CCN(CC)CCCOc1ccc(N2C(=O)/C(=C/c3ccc(Cl)c(Cl)c3)SC2=S)cc1`, the pIC50 in assay [2] is 5.03. Also, the inhibition in assay [1] came out at 61.8%.

In the case of `CCN(CC)CCCOc1ccc(N2C(=O)/C(=C/c3ccc(Oc4ccccc4C(N)=O)cc3)SC2=S)cc1`, the inhibition in assay [1] turned out to be 4.8%.

Take `CCN(CC)CCCOc1ccc(N2C(=O)/C(=C/c3ccc(Oc4cccc(C(N)=O)c4)cc3)SC2=S)cc1`: the pIC50 in assay [2] is 5.14; in assay [4], 5.00. The inhibition is 39.3% in assay [3] and 84.9% in assay [1].

On to `NC(=O)c1cccc(Oc2ccc(/C=C3\SC(=S)N(c4ccc(OCCCN5CCCC5)cc4)C3=O)cc2)c1`, for which the pIC50 is 5.20 in assay [2] and 5.15 in assay [4]. The values for the inhibition in assay [3] and in assay [1] were 57% and 57.3%, respectively.

On to `CCN(CC)CCCOc1ccc(N2C(=O)/C(=C/c3ccc(Oc4ccc(Cl)cc4)cc3)SC2=S)cc1`, for which the results for the negative-log IC50 (pIC50) in assay [2] and in assay [4] were 4.81 and 4.89, respectively. Moreover, the inhibition in assay [3] was determined as 71.4%; in assay [1], 36.5%.

On to `CCN(CC)CCOc1ccc(N2C(=O)/C(=C/c3ccc(Oc4cccc(C(N)=O)c4)cc3)SC2=S)cc1`, for which the inhibition in assay [3] turned out to be 57%; in assay [1] it was 17.1%. In assay [4], the pIC50 is 5.15.

Consider `CCN(CC)CCCOc1ccc(N2C(=O)/C(=C/c3ccc(Oc4ccc(C(N)=O)cc4)cc3)SC2=S)cc1`, for which the pIC50 in assay [2] is 5.59; in assay [4] it was 5.10. The results for the inhibition in assay [3] and in assay [1] were 46.6% and 95.7%, respectively.

In the case of `CCN(CC)CCOc1ccc(N2C(=O)/C(=C/c3ccc(Oc4ccc(C(N)=O)cc4)cc3)SC2=S)cc1`, the pIC50 was 5.06 in assay [2] and 5.10 in assay [4]. The inhibition in assay [3] turned out to be 58.5%; in assay [1] it was 62.6%.

With `CCN(CC)CCOc1ccc(N2C(=O)/C(=C/c3ccc(Oc4ccccc4C(N)=O)cc3)SC2=S)cc1`, the inhibition in assay [1] stood at 1.6%.

As to `CCN(CC)CCCOc1ccc(N2C(=O)/C(=C/c3ccc4ccccc4c3)SC2=S)cc1`, in assay [1], the inhibition is 23.4%.

In the case of `CN1CCN(CCCCCOc2ccc(N3C(=O)/C(=C/c4ccc(Oc5ccc(C(N)=O)cc5)cc4)SC3=S)cc2)CC1`, the pIC50 in assay [2] is 6.80. For the same compound, the inhibition in assay [1] was determined as 89.3%.

Consider `NC(=O)c1cccc(-c2ccc(/C=C3\SC(=S)N(c4ccc(OCCCN5CCOCC5)cc4)C3=O)o2)c1`, for which the inhibition in assay [1] is 2.1%.

In assay [1], `NC(=O)c1cccc(Oc2ccc(/C=C3\SC(=S)N(c4ccc(OCCCN5CCOCC5)cc4)C3=O)cc2)c1` had an inhibition of 48.8%.

In the case of `NC(=O)c1cccc(Oc2ccc(/C=C3\SC(=S)N(c4ccc(OCCCN5CCCCC5)cc4)C3=O)cc2)c1`, the figures for the negative-log IC50 (pIC50) in assay [2] and in assay [4] were 5.20 and 4.52, respectively. The inhibition in assay [3] was 42.1%; in assay [1] it was 83%.

Consider `CCN(CC)CCCOc1ccc(N2C(=O)/C(=C/C=C/c3ccc(N(C)C)cc3)SC2=S)cc1`, for which, in assay [1], the inhibition was determined as 28.1%.

As for `CCN(CC)CCCOc1ccc(N2C(=O)/C(=C/c3ccc(O)cc3)SC2=S)cc1`, the pIC50 in assay [2] was 4.63. Further, in assay [1], the inhibition was 56%.

Consider `NC(=O)c1ccccc1Oc1ccc(/C=C2\SC(=S)N(c3ccc(OCCCN4CCCCC4)cc3)C2=O)cc1`, for which, in assay [1], the inhibition came to 18.6%.

`NC(=O)c1ccccc1Oc1ccc(/C=C2\SC(=S)N(c3ccc(OCCCN4CCCC4)cc3)C2=O)cc1` gave an inhibition in assay [1] of 21.3%.

In turn, `CCN(CC)CCCOc1ccc(N2C(=O)/C(=C/c3c(Cl)cccc3Cl)SC2=S)cc1` gave an inhibition in assay [1] of 3.4%.

As to `NC(=O)c1ccc(Oc2ccc(/C=C3\SC(=S)N(c4ccc(OCCCN5CCCCC5)cc4)C3=O)cc2)cc1`, the pIC50 in assay [2] was 5.38; in assay [4], 4.52. Also, the inhibition turned out to be 48.2% in assay [3] and 81.2% in assay [1].

For `CN1CCN(CCCCOc2ccc(N3C(=O)/C(=C/c4ccc(Oc5ccc(C(N)=O)cc5)cc4)SC3=S)cc2)CC1`, the pIC50 in assay [2] was 6.64; in assay [4], 5.40. In addition, the inhibition in assay [1] was found to be 90.4%.

`CCN(CC)CCCOc1ccc(N2C(=O)/C(=C/c3ccncc3)SC2=S)cc1` gave an inhibition in assay [1] of 3.2%.
